Screening results: PubChem, The Scripps Research Institute Molecular Screening Center
Shown are actives, neighbours in structure and some others; about 3% of the full set was active somewhere.
NPY-Y1 antag: antagonists of human neuropeptide Y receptor Y1 | inhibition, % at 3.6 µM | HEK293-CNG Y1 cells, membrane potential fluorescence; NPY at EC95, then isoproterenol | 200,000 compounds, 1% hits | AID 1040;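 active = inhibition above the campaign mean inhibition of all tested compounds plus 3 SD, cut at about 20% in these data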;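 also: 0% = DMSO wells given NPY plus isoproterenol and 100% = isoproterenol alone without NPY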
Target sequence (P25929 whole entry, looked up): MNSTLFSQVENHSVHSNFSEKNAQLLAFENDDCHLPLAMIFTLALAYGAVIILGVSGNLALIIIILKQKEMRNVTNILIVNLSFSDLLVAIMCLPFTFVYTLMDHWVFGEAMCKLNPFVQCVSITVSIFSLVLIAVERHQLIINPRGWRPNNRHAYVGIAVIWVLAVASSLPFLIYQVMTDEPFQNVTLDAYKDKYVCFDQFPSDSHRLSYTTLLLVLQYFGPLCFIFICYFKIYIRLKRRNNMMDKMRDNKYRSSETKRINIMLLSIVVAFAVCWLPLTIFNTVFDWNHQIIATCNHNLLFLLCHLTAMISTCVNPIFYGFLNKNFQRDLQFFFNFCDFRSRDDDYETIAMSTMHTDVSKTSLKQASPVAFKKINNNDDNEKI
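Test system: HEK293 cells co-expressing NPY Y1 receptor and cyclic-nucleotide gated channel; Also added: NPY (25 nM), isoproterenol (1 µM), Ro 20-1724 (25 µM); Compound dosing: one concentration, 3.6 µM, in 0.4% DMSO; Timing: dye 3 h, compound 60 min room temperature, stimulation 45 min; Technique: Membrane-potential fluorescent dye readout.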
NPY2 pot ag: potentiators or agonists of human neuropeptide Y receptor Y2; cells expressing NPY-Y2, potentiator/agonist read-out; 220,000 compounds, 0.45% hits; AID 1359; activation, % at 3.6 µM; P49146; in the data active = activation above about 27%;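 also: cells stimulated with NPY near EC25 plus isoproterenol at EC100; 0% = vehicle plus submaximal agonist and 100% = vehicle plus saturating agonist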
NPY-Y1 PAM-ag: human NPY-Y1 potentiation or agonism, primary screen; NPY-Y1 expressing cells, potentiator/agonist activation; activation, % at 3.6 µM; 220,000 compounds, 0.37% hits; AID 1304; in the data active = activation above about 33%, passing the limit was not always enough;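 also: cells stimulated with NPY at EC10 then isoproterenol at EC100; 0% = low agonist plus stimulus and 100% = saturating agonist plus stimulus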
Hsp70 act: transcriptional activators of Hsp70 | 200,000 compounds, 0.04% hits | HeLa Hsp70 promoter luciferase reporter, luminescence; scaled: vehicle 0, proteasome-inhibitor control 100% | AID 1203 | activation, % at 10 µM;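 active = activation above the mean across all tested compounds plus 3 SD, cutoff set per campaign, cut at about 5.5% in these data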;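 also: 100% = MG132 at 30 µM as the positive control and 0% = DMSO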
NPY-Y2 antag: antagonists of human neuropeptide Y receptor Y2 | inhibition, % at 2.7 µM | NPY-Y2 expressing cells, antagonist mode | P49146 | 140,000 compounds, 0.99% hits; in the data active = inhibition above about 17%;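 also: 0% = vehicle with agonist challenge and 100% = reference antagonist with challenge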
Wee1 degr inh: human Wee1 degradation inhibition, primary screen | P30291 | HeLa Luc-Wee1K328M stability, luciferase luminescence; 100% = proteasome inhibitor MG132 effect | reporter increase, % at 5 µM | 220,000 compounds, 1.2% hits;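 active = activation above the mean of all tested compounds plus 3 SD, set per screening run, cut at about 8.8% in these data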;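 also: cells exposed to compound for 20 h before luminescence read; 0% = DMSO alone and 100% = MG132 at 30 µM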
Wee1 stab conf: confirmation of human Wee1 degradation inhibitors; shares compounds with Wee1 degr inh; HeLa Luc-Wee1K328M degradation, luminescence; vehicle 0%, proteasome-blocked wells 100%; activation, % at 5 µM; 1,100 compounds, 4% hits; in the data active = activation above about 8.9%
Starred values were filed as active, the others as inactive.

What do the screens show for `O=C(COC(=O)Cc1cccc2ccccc12)Nc1ccccc1-c1ccccc1`?
NPY-Y1 antag: 6; NPY2 pot ag: 3; NPY-Y1 PAM-ag: -14; Hsp70 act: 0; NPY-Y2 antag: 6; Wee1 degr inh: -2

How did O=C(NCCO)C(F)(F)C(F)(F)C(F)(F)OC(F)(C(=O)NCCO)C(F)(F)F (stereo not given) do in these assays?
NPY-Y1 antag: 6; NPY2 pot ag: 5; NPY-Y1 PAM-ag: 9; Hsp70 act: 0; NPY-Y2 antag: 4; Wee1 degr inh: 12*; Wee1 stab conf: 0

What do the screens show for `Cc1cnc(C(=O)N2CCCC(C(=O)c3ccc(Cl)cc3C)C2)cn1` (stereo not given)?
NPY-Y1 antag: 3; NPY2 pot ag: -2; NPY-Y1 PAM-ag: -13; Hsp70 act: 0; Wee1 degr inh: -1

Results for COc1cc(OC)c(C(=O)Nc2ncn[nH]2)cc1OC ?
NPY-Y1 antag: 4; NPY2 pot ag: -5; NPY-Y1 PAM-ag: 7; Hsp70 act: 0; NPY-Y2 antag: 1; Wee1 degr inh: 0

Results for CSc1cccc(NC(=O)Cc2ccccc2[N+](=O)[O-])c1 ?
NPY-Y1 antag: -2; NPY2 pot ag: -9; NPY-Y1 PAM-ag: 1; Hsp70 act: 0; Wee1 degr inh: -1

How did CCN(CC(=O)NCc1cccs1)c1ccc(S(=O)(=O)N2CCCC2)cn1 do in these assays?
NPY-Y1 antag: 1; NPY2 pot ag: 7; NPY-Y1 PAM-ag: 14; Hsp70 act: 0; Wee1 degr inh: 14*; Wee1 stab conf: 2

Results for Cc1c(NC(=O)C(C)Sc2n[nH]c(N)n2)c(=O)n(-c2ccccc2)n1C (stereo not given) ?
NPY-Y1 antag: 3; NPY2 pot ag: -2; NPY-Y1 PAM-ag: -14; Hsp70 act: 0; NPY-Y2 antag: 1; Wee1 degr inh: 0

Results for O=C(NCCN1CCOCC1)c1ccncc1 ?
NPY-Y1 antag: -4; NPY2 pot ag: 3; NPY-Y1 PAM-ag: 11; Hsp70 act: 0; NPY-Y2 antag: 2; Wee1 degr inh: 12*; Wee1 stab conf: 5

How did O=C(Nc1nc2ccccc2[nH]1)c1cccs1 do in these assays?
NPY-Y1 antag: -3; NPY2 pot ag: -10; NPY-Y1 PAM-ag: -5; Hsp70 act: 0; Wee1 degr inh: 12*; Wee1 stab conf: -1

How did O=[N+]([O-])c1cccc(N/N=C/c2cccc(O)c2O)c1 do in these assays?
NPY-Y1 antag: -2; NPY2 pot ag: 17; NPY-Y1 PAM-ag: 7; Hsp70 act: 0; Wee1 degr inh: 11*; Wee1 stab conf: -3

What do the screens show for `O=C(CSc1nc2[nH]ncc2c(=O)n1-c1ccccc1)N1CCCCCC1`?
NPY-Y1 antag: -2; NPY2 pot ag: 4; NPY-Y1 PAM-ag: -15; Hsp70 act: 0; Wee1 degr inh: 12*; Wee1 stab conf: 2

What do the screens show for `COC(=O)c1c(NC(=O)CSc2nnnn2-c2ccccc2)sc2c1CCC(C(C)(C)C)C2` (stereo not given)?
NPY-Y1 antag: 3; NPY2 pot ag: -4; NPY-Y1 PAM-ag: -10; Hsp70 act: 0; NPY-Y2 antag: 1; Wee1 degr inh: -2

How did O=C(NCc1ccccc1Cl)C(=O)NCC1OCCN1S(=O)(=O)c1cccs1 (stereo not given) do in these assays?
NPY-Y1 antag: -1; NPY2 pot ag: -20; NPY-Y1 PAM-ag: -5; Hsp70 act: 0; Wee1 degr inh: -3

How did NCC12CC3CC(C1)CC(c1ccc(Cl)cc1)(C3)C2 do in these assays?
NPY-Y1 antag: 8; NPY2 pot ag: 13; NPY-Y1 PAM-ag: 21; Hsp70 act: 0; Wee1 degr inh: 2

How did CCn1c(N2CCN(S(=O)(=O)c3ccc(Cl)cc3)CC2)nc2ccccc21 do in these assays?
NPY-Y1 antag: 4; NPY2 pot ag: -5; NPY-Y1 PAM-ag: -17; Hsp70 act: 0; Wee1 degr inh: 26*; Wee1 stab conf: 0

Results for CCCCN1CNC(=S)N(CCc2ccccc2)C1 ?
NPY-Y1 antag: -3; NPY2 pot ag: -7; NPY-Y1 PAM-ag: -4; Hsp70 act: 0; NPY-Y2 antag: 2; Wee1 degr inh: 12*; Wee1 stab conf: 3

Results for Cc1nc(NC(=O)c2ccc(Br)o2)sc1C ?
NPY-Y1 antag: -2; NPY2 pot ag: -13; NPY-Y1 PAM-ag: -13; Hsp70 act: 0; NPY-Y2 antag: 2; Wee1 degr inh: 11*; Wee1 stab conf: 2

Results for CC(C)Cc1nn2c(N)c(/C=C3\C=Nc4ccccc43)c(=O)nc2s1 ?
NPY-Y1 antag: 2; NPY2 pot ag: -12; NPY-Y1 PAM-ag: 24; Hsp70 act: 0; Wee1 degr inh: 0

How did O=c1[nH]c2ccccc2nc1/C=C(\O)c1cccs1 do in these assays?
NPY-Y1 antag: -3; NPY2 pot ag: 16; NPY-Y1 PAM-ag: 3; Hsp70 act: 0; Wee1 degr inh: 16*; Wee1 stab conf: 9.6*

How did C#CCOCCOCCOCCNc1nc(N2CCN(C(=O)C([C@@H](C)CC)n3cc(C(N)Cc4ccc(O)cc4)nn3)CC2)nc(N2CCN(C(=O)[C@H](CCC(=O)O)n3cc(C(N)CO)nn3)CC2)n1 (stereo not given in full) do in these assays?
NPY-Y1 antag: 4; NPY2 pot ag: 18; NPY-Y1 PAM-ag: 9; Hsp70 act: 0; Wee1 degr inh: -2

What do the screens show for `Cc1ccc(/C=N/NC(=O)c2ccc3c(c2)OCCO3)s1`?
NPY2 pot ag: 0; NPY-Y1 PAM-ag: -13; Wee1 degr inh: 12*; Wee1 stab conf: 11*

Results for COc1ccc(-c2cc(=NC(CC(C)C)C(=O)O)c3cc(C)ccc3o2)cc1 (stereo not given) ?
NPY-Y1 antag: 2; NPY2 pot ag: 13; NPY-Y1 PAM-ag: 22; Hsp70 act: 0; NPY-Y2 antag: 3; Wee1 degr inh: 12*; Wee1 stab conf: -1

Results for Cc1cccc(-c2nnc(-c3ccccc3)o2)c1 ?
NPY-Y1 antag: 14; NPY2 pot ag: -9; NPY-Y1 PAM-ag: -18; Hsp70 act: 0; NPY-Y2 antag: 11; Wee1 degr inh: -1

What do the screens show for `CS(=O)(=O)NCCn1ccc2ccccc21`?
NPY-Y1 antag: 4; NPY2 pot ag: -1; NPY-Y1 PAM-ag: 4; Hsp70 act: 0; Wee1 degr inh: -1

How did COC(=O)c1c(NC(NC(C)=O)C(Cl)(Cl)Cl)sc2c1CCCC2 (stereo not given) do in these assays?
NPY-Y1 antag: 4; NPY2 pot ag: 8; NPY-Y1 PAM-ag: -12; Hsp70 act: 0; NPY-Y2 antag: 1; Wee1 degr inh: 14*; Wee1 stab conf: 4

How did COc1ccc(CC(=O)O/N=C(\N)c2ccccn2)cc1 do in these assays?
NPY2 pot ag: -31; NPY-Y1 PAM-ag: 11; Wee1 degr inh: 16*; Wee1 stab conf: 4

What do the screens show for `COc1ccc(OC)c2[nH]c(=O)c(CCNC(=O)CC(C)C)cc12`?
NPY-Y1 antag: 2; NPY2 pot ag: 4; NPY-Y1 PAM-ag: 17; Hsp70 act: 0; NPY-Y2 antag: 5; Wee1 degr inh: 11*; Wee1 stab conf: 0

What do the screens show for `COCCCNC(=O)Nc1ccc(Br)cc1Cl`?
NPY-Y1 antag: -2; NPY2 pot ag: 6; NPY-Y1 PAM-ag: -2; Hsp70 act: 1; NPY-Y2 antag: -2; Wee1 degr inh: 11*; Wee1 stab conf: 4

Results for Cc1ccccc1/C(N)=N/O ?
NPY-Y1 antag: 4; NPY2 pot ag: 6; NPY-Y1 PAM-ag: -19; Hsp70 act: 0; NPY-Y2 antag: -1; Wee1 degr inh: 4
